# Compound activity: PubChem BioAssay, Sanford-Burnham Center for Chemical Genomics
# This is a sample that favours compounds with a hit; in the whole collection about 2.5% have one here.
# SENP8 block-1 – SENP8 protease inhibition | 330,000 tested, 1.2% active | AID 2540 | purified SENP8, Z-RLRGG-aminoluciferin cleavage, luminescence | inhibition, % at 10 µM; in the data active = inhibition above about 50%
# Target sequence (Q96LD8 whole entry, looked up): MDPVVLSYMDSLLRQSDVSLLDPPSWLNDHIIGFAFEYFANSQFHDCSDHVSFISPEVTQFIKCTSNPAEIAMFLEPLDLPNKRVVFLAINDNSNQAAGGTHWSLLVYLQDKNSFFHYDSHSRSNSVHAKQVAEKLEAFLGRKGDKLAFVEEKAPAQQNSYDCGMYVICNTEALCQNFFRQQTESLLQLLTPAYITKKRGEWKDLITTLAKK
# SENP8 block-2 – blocks human SENP8 cleavage of Nedd8 substrate; recombinant SENP8, Nedd8 substrate fluorescence; AID 602440; 360,000 tested, 0.64% active; inhibition, % at 20 µM; Q96LD8; in the data active = inhibition mostly above about 40%, no sharp cut-off; inactive = mostly below about 27%
# SENP7 inh – inhibitors of human SENP7 protease | Q9BQF6 | 330,000 tested, 1.5% active | inhibition, % at 5 µM | AID 434973 | recombinant SENP7, Z-RLRGG-aminoluciferin luminescence, 40 min;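 active = inhibition above about 50% at the single test dose, limit read from the data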;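 also: plate controls were DMSO with enzyme for no effect and no enzyme buffer wells for full effect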
# Target sequence (Q9BQF6 706-1050 limits assumed): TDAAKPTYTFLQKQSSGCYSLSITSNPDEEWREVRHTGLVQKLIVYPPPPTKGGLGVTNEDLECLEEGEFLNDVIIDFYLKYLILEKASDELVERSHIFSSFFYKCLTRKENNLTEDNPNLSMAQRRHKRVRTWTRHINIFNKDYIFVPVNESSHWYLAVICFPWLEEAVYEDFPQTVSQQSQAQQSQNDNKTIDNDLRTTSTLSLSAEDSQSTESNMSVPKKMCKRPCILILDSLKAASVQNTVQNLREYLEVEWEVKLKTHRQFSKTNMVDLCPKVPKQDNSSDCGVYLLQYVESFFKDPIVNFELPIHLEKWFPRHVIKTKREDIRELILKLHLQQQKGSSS
# SENP6 inh – inhibitors of human SENP6 protease; Q9GZR1; Recombinant SENP6 catalytic domain, aminoluciferin luminescence; AID 2599; 330,000 tested, 1.8% active; inhibition, % at 10 µM;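 active = inhibition above about 50% at the single tested dose, limit read from the data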;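 also: plate controls were DMSO wells with enzyme for no effect and DMSO wells lacking enzyme for full effect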
# SENP1 inh – blocks the human SENP1 SUMO protease catalytic domain. 360,000 tested, 0.21% active. inhibition, % at 10 µM. recombinant SENP1 catalytic domain, CyPet-SUMO1-YPet FRET cleavage;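 active = inhibition at least 30% at 10 µM, raw YFP signal under a set limit, fluorescence ratio 0.5 to 1.5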;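 also: 0% = enzyme with DMSO and 100% = no enzyme wells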
#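 Test system: recombinant human SENP1 catalytic domain, His6-tagged / Medium: pH 8 Tris buffer with EDTA, NaCl, BME, BSA, NP40, catalase / Also added: SUMO1 FRET substrate flanked by Cypet and Ypet, 25 nM / Times: 50 min reaction at room temperature / Signal: FRET, CFP and YFP emission / Control set: no-enzyme low control and enzyme-plus-DMSO high control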
# SENP8 conf – confirmation of human SENP8 protease inhibitors; shares compounds with SENP7 inh; Recombinant SENP8, Z-RLRGG-aminoluciferin luminescence, 60 min; inhibition, % at 12.5 µM; 6,200 tested, 40% active; AID 488912;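 active = mean inhibition across replicates above about 50%, limit read from the data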
# SENP6 conf – human SENP6 inhibition, confirmed. 6,200 tested, 58% active. shares compounds with SENP7 inh. AID 488915. recombinant SENP6, Z-RLRGG-aminoluciferin luminescence. inhibition, % at 12.5 µM
# SENP7 conf – confirmation of human SENP7 protease inhibitors; inhibition, % at 12.5 µM; 6,200 tested, 69% active; recombinant SENP7, Z-RLRGG-aminoluciferin luminescence, 40 min; shares compounds with SENP7 inh
# Casp3 select – caspase-3 inhibition (SENP selectivity assay); shares compounds with SENP7 inh; purified caspase-3, Z-DEVD-aminoluciferin luminescence, 60 min; inhibition, % at 12.5 µM; 6,200 tested, 60% active;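 active = mean inhibition above about 50%, limit read from the data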;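 also: plate controls were enzyme with DMSO for no effect and wells without caspase-3 for full effect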
# SENP luc ctr – luminescence interference (SENP counter-screen); 6,200 tested, 39% active; inhibition, % at 12.5 µM; AID 488919; shares compounds with SENP7 inh; Pre-incubated SENP8/Z-RLRGG-aminoluciferin, luciferase luminescence interference;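 active = mean inhibition above about 50% when retested at one dose, limit read from the data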;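 also: plate controls were DMSO wells with completed reaction for no effect and substrate without enzyme for full effect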
# The depositor's hits bear a star; x = no result shown.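 The calls were made as follows, unless noted: active = mean inhibition above about 50% in the one-dose retest (limit read from the data); inactive = the rest.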
SMILES,SENP8 block-1,SENP8 block-2,SENP7 inh,SENP6 inh,SENP1 inh,SENP8 conf,SENP6 conf,SENP7 conf,Casp3 select,SENP luc ctr
CC(C(=O)OCC(=O)Nc1ccc(S(N)(=O)=O)cc1)N1C(=O)c2ccccc2C1=O (centres undefined),6,10,2,8,3,x,x,x,x,x
Cc1cnc(Nc2nc3ccccc3o2)nc1C(=O)Nc1cccc(C(F)(F)F)c1,-3,2,4,10,2,x,x,x,x,x
COc1cccc(C(=O)/C=C/Nc2cccc(O)c2)c1,95*,-78,100*,96*,-57,99*,100*,103*,98*,98*
Cc1ccc(-c2nnc(Nc3ccccc3)o2)cc1,95*,-90,4,97*,2,-2,93*,75*,87*,37
O=S(=O)(O)c1cc(O)c2c(O)c(N=Nc3cc(Cl)ccc3O)c(S(=O)(=O)O)cc2c1,20,30,10,28,-1,x,x,x,x,x
O=[N+]([O-])c1ccc([N+](=O)[O-])c(Nc2ccc(N3CCOCC3)cc2)c1,-3,21,4,-28,0,x,x,x,x,x
O=C(Nc1cccc([N+](=O)[O-])c1)c1ccc(-c2ccccc2)cc1,-1,14,-13,-6,3,x,x,x,x,x
CCCCCCSC1=C(C#N)C(=O)NC2(CCCCC2)S1,59*,40,-1,35,-1,8,87*,94*,40,88*
O=C(c1ccccc1)c1ccc2cc(O)ccc2c1,96*,-25,96*,99*,3,7,99*,102*,92*,97*
O=C(c1ccccc1)N1CCN(C(=O)c2nn3c(C(F)(F)F)cc(-c4ccccc4)nc3c2Br)CC1,-7,-18,0,-2,-10,x,x,x,x,x
COc1cccc(C(=O)/C=C/Nc2ccc(NC(C)=O)cc2)c1,79*,-98,87*,93*,-27,90*,89*,98*,87*,89*
COc1ccc2oc(=N)c(C(=O)Nc3cccc(C)c3C)cc2c1,-8,-14,42,21,-13,x,x,x,x,x
COc1cccc(NC(=O)c2cccc(C(=O)Nc3cccc(OC)c3)c2)c1,4,5,5,16,2,x,x,x,x,x
CCc1ccc(C(=O)Nc2nc3ccccc3[nH]2)cc1,94*,2,97*,96*,2,56*,76*,86*,84*,12
O=c1cc(-c2ccc(O)c(O)c2)oc2cc(O)c(C3OC(CO)C(O)C(O)C3O)c(O)c12 (centres undefined),-6,1,-3,-6,13,x,x,x,x,x
COc1ccccc1-c1nc(-c2ccc(C)nc2OC)no1,-1,-5,26,17,-3,x,x,x,x,x
Cc1ccc(Nc2nc3nonc3[nH]c2=O)cc1Cl,50*,-12,9,80*,-5,68*,64*,75*,34,70*
Clc1ccc(OCc2nc(-c3ccncc3)no2)c(Cl)c1,5,19,25,55*,-2,34,25,65*,26,42
Cc1ccc(-c2nc3cc(N)ccc3o2)cc1Br,87*,-307,91*,93*,7,2,91*,101*,74*,28
Cc1ccc(C2(SCC(N)C(=O)O)c3ccccc3-c3ccccc32)cc1 (centres undefined),x,3,x,x,-6,x,x,x,x,x
O=C(COC(=O)c1ccc(F)c(S(=O)(=O)N2CCOCC2)c1)NCCc1ccc(F)cc1,2,10,11,13,2,x,x,x,x,x
Cc1cccc(N(CC(=O)NCc2ccco2)S(=O)(=O)c2ccccc2)c1,x,6,x,x,1,x,x,x,x,x
FC(F)(F)c1cc(Cl)c2nc(-c3ccccc3)c(Cc3ccccc3)n2c1,x,-235,x,x,0,x,x,x,x,x
O=c1[nH]c(N2CCOCC2)cc2ccccc12,87*,-498,96*,91*,-59,46,76*,61*,37,7
CN(C)C(=O)CN1CCN(Cc2nc(CC3CC3)no2)CC1,6,13,2,73*,-5,5,-2,-2,-3,0
SMILES,SENP8 block-1,SENP8 block-2,SENP7 inh,SENP6 inh,SENP1 inh,SENP8 conf,SENP6 conf,SENP7 conf,Casp3 select,SENP luc ctr
O=C(N/N=C/c1c(O)ccc2ccccc12)c1[nH]ncc1Br,18,-40,19,51*,-25,33,41,77*,28,48
CC(=O)Nc1ccc(SCC(=O)O)cc1,-12,4,-6,-7,3,x,x,x,x,x
CC(=O)Nc1ccc(-c2nnn(CC(=O)c3ccc(F)cc3)n2)cc1Cl,1,17,-1,82*,1,14,9,3,-2,-1
Cc1ccc(NC(=O)c2cc3ccccc3oc2=N)cc1,33,19,90*,58*,2,16,16,7,20,6
O=C(N/N=C/c1ccccc1Cl)c1cccc(F)c1,53*,15,72*,69*,3,4,70*,92*,76*,68*
Cc1ccc(C(=O)Nc2ccc([N+](=O)[O-])cn2)o1,12,17,19,53*,-2,35,29,72*,77*,24
Cc1cc(=O)[nH]c(N/N=C/c2ccccc2Cl)n1,-6,-26,4,-14,-1,x,x,x,x,x
O=C(c1ccc(O)c(Cl)c1)N1CCN(S(=O)(=O)c2ccccc2)CC1,8,1,-13,-9,1,x,x,x,x,x
CCCn1c(=O)c(C(=O)NCc2ccccc2OC)c(O)c2ccccc21,6,-22,9,88*,1,9,5,3,0,4
CC(=O)c1sc(NC(=O)C2COc3ccccc3O2)nc1C (centres undefined),29,-46,19,52*,0,20,24,62*,62*,51*
CCc1cccc(NC(=O)c2cnn(-c3ccccc3)c2C)c1,83*,11,85*,90*,1,2,87*,98*,81*,81*
Cc1nc2ccccc2n1/N=C/c1ccc([N+](=O)[O-])s1,33,34,11,73*,4,-9,14,1,-3,-4
NC(=O)c1c(NC(=O)c2cccs2)sc2c1CCCCCC2,-7,-167,3,10,-5,x,x,x,x,x
Cn1c(N=Nc2ccccc2)nc2ccccc21,97*,66*,101*,-4,2,-16,99*,103*,94*,97*
